Experiment [1] in a line: Induction of apoptosis in human RC-58T/h/SA#4 cells assessed as DR4 expression at 5 uM after 24 hrs by immunoblotting analysis relative to untreated control. It is filed as functional.
A short description of experiment [2]: Induction of apoptosis in human RC-58T/h/SA#4 cells assessed as DR5 expression at 10 uM after 24 hrs by immunoblotting analysis relative to untreated control. It is filed as functional.
The nature of experiment [3]: Induction of apoptosis in human RC-58T/h/SA#4 cells assessed as p53 expression at 20 uM after 6 hrs by immunoblotting analysis relative to untreated control. It is filed as functional. The method, boiled down:
(§1)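 RC-58T/h/SA#4 cells seeded at 5 × 10^4 cells/mL and cultured 24 h, then given compound across a concentration series or at fixed dose over a time course. Lysates were quantified by BCA. 10 μg protein/lane run on 12% SDS-PAGE and transferred to nitrocellulose. Blots probed for p53, CHOP and β-actin with HRP secondary and ECL.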

Experiment [4] is filed under the species Homo sapiens. The experiment can be described thus: Sensitization of TRAIL-induced apoptosis in human RC-58T/h/SA#4 cells assessed as AIF level in mitochondria at 20 uM after 24 hrs by immunoblotting analysis relative to untreated control. It is filed as functional, cell-based. In short, it runs like this:
(§2)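 Cells given 20 μM compound and/or 100 ng/mL TRAIL for 24 h. Mitochondrial and cytosolic fractions prepared with a mitochondria isolation kit. Fractions resolved by 12% SDS-PAGE at 10 μg/lane and immunoblotted with anti-cytochrome c or anti-AIF overnight at 4 °C, then HRP secondary and ECL detection.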

Experiment [5] can be described thus: Sensitization of TRAIL-induced apoptosis in human RC-58T/h/SA#4 cells assessed as accumulation at Sub-G1 phase at 20 uM after 24 hrs by annexin-V/propidium iodide staining-based flow cytometry (reference value: 4.8%). It is filed as functional.
Experiment [6] is filed under the species Homo sapiens. The experiment can be described thus: Induction of apoptosis in human RC-58T/h/SA#4 cells assessed as cytochrome C level in mitochondria at 20 uM after 24 hrs by immunoblotting analysis relative to untreated control. The experiment is classed as functional, cell-based. The method, boiled down: (§3)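 Cells grown in DMEM/10% FBS at 37 °C, 5% CO2, then treated 24 h with compound (20 μM) with or without TRAIL (100 ng/mL). Whole lysates were used for Bax and Bcl-2. Cytosolic and mitochondrial fractions were prepared with a mitochondria isolation kit for AIF and cytochrome c. Blotting used 10 μg protein/lane, 12% SDS-PAGE, nitrocellulose, overnight primary antibody at 4 °C and ECL detection.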

Experiment [7] is filed under the species Homo sapiens. Description: Induction of apoptosis in human RC-58T/h/SA#4 cells assessed as CHOP expression at 2.5 to 40 uM by immunoblotting analysis relative to untreated control. The experiment is classed as functional, cell-based. As to conditions: TDE = time-dependent effect. In short, it runs like this:
as §1

The nature of experiment [8]: Induction of apoptosis in human RC-58T/h/SA#4 cells assessed as DR5 expression at 20 uM after 24 hrs by immunoblotting analysis relative to untreated control. The experiment is classed as functional.
A short description of experiment [9]: Sensitization of TRAIL-induced apoptosis in human RC-58T/h/SA#4 cells assessed as accumulation at Sub-G1 phase at 20 uM after 24 hrs by annexin-V/propidium iodide staining-based flow cytometry in presence of Dr5 Fc chimera (reference value: 4.8%). It is filed as functional.
Experiment [10] can be described thus: Sensitization of TRAIL-induced apoptosis in human RC-58T/h/SA#4 cells assessed as PARP cleavage at 20 uM after 24 hrs by immunoblotting analysis relative to untreated control. The experiment is classed as functional. The method, boiled down: (§4)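 Cells seeded at 5 × 10^4 cells/mL and cultured 24 h, then given 20 μM compound and/or 100 ng/mL TRAIL for 24 h. Whole-cell lysate made in Tris/NaCl/EDTA/NaF/pyrophosphate/PMSF/aprotinin buffer, 30 min on ice, protein measured by BCA. 12% SDS-PAGE at 10 μg/lane, nitrocellulose blot, primary antibodies (caspase-3, -8, -9, Bax, Bcl-2, PARP) overnight at 4 °C, HRP secondary, ECL.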

For experiment [11], the species on record is Homo sapiens. Description: Sensitization of TRAIL-induced apoptosis in human RC-58T/h/SA#4 cells at 20 uM after 24 hrs by annexin-V/propidium iodide staining-based flow cytometry relative to control. The experiment is classed as functional, cell-based. In short, it runs like this:
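RC-58T/h/SA#4 cells seeded at 1 × 10^5 cells/mL in 6-well plates and given 20 μM compound and/or 100 ng/mL TRAIL for 24 h. Cells washed in ice-cold PBS, labelled with annexin V Alexa Fluor 488 for 30 min at 4 °C in the dark, then with PI. Annexin V-positive fraction counted by flow cytometry; three independent experiments, means ± SD, Student's t-test.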

The species named for experiment [12] is Homo sapiens. The experiment can be described thus: Sensitization of TRAIL-induced apoptosis in human RC-58T/h/SA#4 cells assessed as cytochrome C level in mitochondria at 20 uM after 24 hrs by immunoblotting analysis relative to untreated control. The experiment is classed as functional, cell-based. In short, it runs like this:
as §2

Experiment [13] in a line: Sensitization of TRAIL-induced apoptosis in human RC-58T/h/SA#4 cells assessed as Bax activation at 20 uM after 24 hrs by immunoblotting analysis relative to untreated control. It is filed as functional. In short, it runs like this: as §4
A short description of experiment [14]: Sensitization of TRAIL-induced apoptosis in human RC-58T/h/SA#4 cells assessed as AIF level in cytosol at 20 uM after 24 hrs by immunoblotting analysis relative to untreated control. The experiment is classed as functional. In short, it runs like this: as §2
Experiment [15] in a line: Induction of apoptosis in human RC-58T/h/SA#4 cells assessed as p53 expression at 20 uM after 24 hrs by immunoblotting analysis relative to untreated control. It is filed as functional. The method, boiled down:
as §1

Experiment [16] is described as follows: Induction of apoptosis in human RC-58T/h/SA#4 cells assessed as DR5 expression at 20 uM after 12 hrs by immunoblotting analysis relative to untreated control. The experiment is classed as functional.
Experiment [17] is described as follows: Sensitization of TRAIL-induced apoptosis in human RC-58T/h/SA#4 cells assessed as procaspase-3 activation at 20 uM after 24 hrs by immunoblotting analysis in presence of Dr5 Fc chimera relative to untreated control. The experiment is classed as functional. In short, it runs like this:
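Cells pretreated 2 h with 100 ng/mL DR5 Fc chimera, then given 20 μM compound and/or 100 ng/mL TRAIL for 24 h. Total lysates immunoblotted (12% SDS-PAGE, nitrocellulose) for caspase-3, -8, -9 and PARP cleavage, with HRP secondary and ECL detection.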

Experiment [18] is described as follows: Induction of apoptosis in human RC-58T/h/SA#4 cells assessed as DR5 expression at 20 uM after 6 hrs by immunoblotting analysis relative to untreated control. It is filed as functional.
For experiment [19], the species on record is Homo sapiens. The experiment can be described thus: Sensitization of TRAIL-induced apoptosis in human RC-58T/h/SA#4 cells assessed as cell viability at 20 uM after 24 hrs by SRB assay in presence of NAC.
Experiment [20] can be described thus: Induction of apoptosis in human RC-58T/h/SA#4 cells assessed as DR4 expression at 40 uM after 24 hrs by immunoblotting analysis relative to untreated control. It is filed as functional.
Experiment [21] can be described thus: Induction of apoptosis in human RC-58T/h/SA#4 cells assessed as DR4 expression at 20 uM after 18 hrs by immunoblotting analysis relative to untreated control. The experiment is classed as functional.
Experiment [22] is filed under the species Homo sapiens. The experiment can be described thus: Induction of apoptosis in human RC-58T/h/SA#4 cells assessed as p53 expression after 3 to 24 hrs by immunoblotting analysis relative to untreated control. It is filed as functional, cell-based. In short, it runs like this:
as §1

A short description of experiment [23]: Induction of apoptosis in human RC-58T/h/SA#4 cells assessed as cytochrome C level in cytosol at 20 uM after 24 hrs by immunoblotting analysis relative to untreated control. It is filed as functional. In short, it runs like this: as §3

Activity calls are given as the source filed them. The calls are words filed in the database; no cut-off is given here.

As to `CC(C)/C=C/C(=O)c1ccoc1`, the Ratio in [1] was 1.1; in experiment [2], 1.2; in experiment [3], 1.1; in the experiment filed under Homo sapiens [4], 0.3; in the experiment listed under Homo sapiens [6], 1.2; in experiment [8], 1.2. In addition, the Ratio in experiment [10] amounted to 0.7; in the experiment filed under Homo sapiens [12] it was 0.5; in experiment [13], 1.8; in experiment [14] it was 1.2; in experiment [15], 2.3; in [16] it was 1.3. In addition, the Ratio was found to be 0.9 in experiment [17]; 1.3 in experiment [18]; 1.1 in experiment [20]; 1.1 in experiment [21]; 0.9 in [23]. The Activity in experiment [5] was 18%; in the experiment listed under Homo sapiens [7], “tde”; in experiment [9], 14.3%; in the experiment listed under Homo sapiens [22], “Dose-dependent effect”. Further, the result in the experiment listed under Homo sapiens [11] was Active. Also, the result in the experiment listed under Homo sapiens [19] was inactive.

The values above are taken from ChEMBL document CHEMBL3351274, “Sensitization of tumor necrosis factor-related apoptosis-inducing ligand (TRAIL)-resistant primary prostate cancer cells by isoegomaketone from Perilla frutescens” (J Nat Prod, 2014).
